Data set [1] has as its system HUVEC cells. The data set is described as follows: Cell cycle assay by flow cytometry. The data set is classed as cell-based, human. As to conditions: 50 nM (calculated by free DM1), 12 h.
The nature of data set [2]: In vivo safety examination. More on the design: species or system C57BL/6 mice. The method, boiled down: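 This used the B16 s.c. model in C57BL/6 mice with tail-vein dosing in saline. Body weight was recorded every other day. On day 25 after implantation, 500 μL of blood was taken without heparin and centrifuged (4000 rpm, 5 min); ALT and AST were measured in serum. 20 μL of peripheral blood went for WBC, RBC and platelet counts by autoanalyzer. Heart, liver, spleen, kidney and lung were formalin-fixed, paraffin-embedded, cut at 5 μm and H&E-stained for light microscopy.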

Data set [3] concerns B16 cells. The data set can be described thus: Cell cycle assay by flow cytometry. The data set is classed as cell-based, mouse. Particulars: 50 nM (calculated by free DM1), 12 h.
In data set [4] the test system is MCF-7 cells. The data set is described as follows: Cell cycle assay by flow cytometry. The data set is classed as cell-based, human. Particulars: 50 nM (calculated by free DM1), 12 h.

Turning to `COc1cc2cc(c1Cl)N(C)C(=O)C[C@H](OC(=O)[C@H](C)N(C)C(=O)CCS)[C@]1(C)O[C@H]1[C@H](C)[C@@H]1C[C@@](O)(NC(=O)O1)[C@H](OC)/C=C/C=C(\C)C2` [DM1, Maytansinoid DM1], the “percentage of cells in G2/M phase” value in data set [1] is recorded as 42.23%; in data set [3], 58.26%; in data set [4] it was 57.18%. Besides, the “body weight change versus saline” value in data set [2] (B16 tumor-bearing C57BL/6 mice, 400 μg/kg DM1 i.v. every other day x5, n=6) is on record as “significant body weight loss”. Also, the “H&E histology of major organs (heart, liver, spleen, lung, kidney)” value in data set [2] (end of test, 200×) is recorded as “severer organic damages”. The “count of white blood cells (WBC)” value in data set [2] (peripheral blood at the end of test, n=6, compared with the normal value) is “decreased the count”. The “liver function, circulating ALT and AST” value in data set [2] (serum on day 25, n=6) is “obvious hepatic cytolysis”.

Source of the values: PMC5595133 (Theranostics, 2017).
